From ChEMBL document CHEMBL3739328, “Synthesis, structure-activity relationship and biological evaluation of novel arylpiperzines as α1A/1D-AR subselective antagonists for BPH” (Bioorg Med Chem, 2015)

The compounds below were run against T1, Alpha-1D adrenergic receptor (Homo sapiens, UniProt P25100) (assay: Antagonist activity at adrenergic alpha1D receptor (unknown origin) by firefly and renilla dual glo luciferase assay).
T1 sequence (P25100 whole entry): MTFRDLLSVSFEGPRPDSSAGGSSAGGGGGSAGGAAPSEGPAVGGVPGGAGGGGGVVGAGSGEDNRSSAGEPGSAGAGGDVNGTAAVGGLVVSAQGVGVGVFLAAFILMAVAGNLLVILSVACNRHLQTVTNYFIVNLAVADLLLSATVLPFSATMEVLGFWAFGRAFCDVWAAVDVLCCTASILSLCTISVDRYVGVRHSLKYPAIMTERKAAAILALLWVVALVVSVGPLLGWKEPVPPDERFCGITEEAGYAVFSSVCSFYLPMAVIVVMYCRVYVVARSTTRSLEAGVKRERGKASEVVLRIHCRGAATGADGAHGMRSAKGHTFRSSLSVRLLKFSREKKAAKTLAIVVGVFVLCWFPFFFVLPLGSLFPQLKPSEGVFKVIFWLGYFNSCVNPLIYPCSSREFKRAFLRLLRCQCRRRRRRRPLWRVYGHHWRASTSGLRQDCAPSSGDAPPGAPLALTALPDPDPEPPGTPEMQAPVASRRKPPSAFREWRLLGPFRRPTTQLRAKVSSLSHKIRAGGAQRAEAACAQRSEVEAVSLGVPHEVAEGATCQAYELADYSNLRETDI
Summary of the method: (§1)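 Firefly and Renilla luciferase activities (RLU) were read by luminometer with the Dual-Glo kit, following the manufacturer's protocol. IC50 values were derived from three independent experiments.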

IC50 | SMILES
1860 nM | COc1ccc(N2CCN(CCc3ccc(CN4C(=O)c5ccccc5C4=O)cc3)CC2)cc1
63.5 nM | N#Cc1ccc(N2CCN(CCc3ccc(CN4C(=O)c5ccccc5C4=O)cc3)CC2)cc1
164 nM | O=C1c2ccccc2C(=O)N1Cc1ccc(CCN2CCN(c3ccccc3C(F)(F)F)CC2)cc1
866 nM | CC(=O)c1ccc(N2CCN(CCc3ccc(CN4C(=O)c5ccccc5C4=O)cc3)CC2)cc1
1240 nM | COc1ccccc1N1CCN(CCc2ccc(CN3C(=O)c4ccccc4C3=O)cc2)CC1
1760 nM | O=C1c2ccccc2C(=O)N1Cc1ccc(CCN2CCN(c3ccccc3)CC2)cc1
31.3 nM | Cc1ccc(Cl)cc1N1CCN(CCc2ccc(CN3C(=O)c4ccccc4C3=O)cc2)CC1
240 nM | CCOc1ccccc1N1CCN(CCc2ccc(CN3C(=O)c4ccccc4C3=O)cc2)CC1
35.2 nM | O=C1c2ccccc2C(=O)N1Cc1ccc(CCN2CCN(c3ccc(Cl)cc3)CC2)cc1
16.7 nM | N#Cc1ccccc1N1CCN(CCc2ccc(CN3C(=O)c4ccccc4C3=O)cc2)CC1
55.2 nM | COc1ccccc1N1CCN(CC(O)COc2cccc3ccccc23)CC1 (stereo not drawn) [NAFTOPIDIL]
80600 nM | Cc1ccccc1N1CCN(CCc2ccc(CN3C(=O)c4ccccc4C3=O)cc2)CC1

Species: Homo sapiens
Test: Selectivity ratio of IC50 for adrenergic alpha1B receptor (unknown origin) to IC50 for adrenergic alpha1A receptor (unknown origin)

Ratio IC50 | SMILES
0.5 | COc1ccc(N2CCN(CCc3ccc(CN4C(=O)c5ccccc5C4=O)cc3)CC2)cc1
8.6 | N#Cc1ccc(N2CCN(CCc3ccc(CN4C(=O)c5ccccc5C4=O)cc3)CC2)cc1
0.7 | O=C1c2ccccc2C(=O)N1Cc1ccc(CCN2CCN(c3ccccc3C(F)(F)F)CC2)cc1
8.6 | CC(=O)c1ccc(N2CCN(CCc3ccc(CN4C(=O)c5ccccc5C4=O)cc3)CC2)cc1
3.3 | COc1ccccc1N1CCN(CCc2ccc(CN3C(=O)c4ccccc4C3=O)cc2)CC1
5.8 | O=C1c2ccccc2C(=O)N1Cc1ccc(CCN2CCN(c3ccccc3)CC2)cc1
0.9 | Cc1ccc(Cl)cc1N1CCN(CCc2ccc(CN3C(=O)c4ccccc4C3=O)cc2)CC1
13.4 | CCOc1ccccc1N1CCN(CCc2ccc(CN3C(=O)c4ccccc4C3=O)cc2)CC1
1.4 | O=C1c2ccccc2C(=O)N1Cc1ccc(CCN2CCN(c3ccc(Cl)cc3)CC2)cc1
5 | N#Cc1ccccc1N1CCN(CCc2ccc(CN3C(=O)c4ccccc4C3=O)cc2)CC1
4.2 | Cc1ccccc1N1CCN(CCc2ccc(CN3C(=O)c4ccccc4C3=O)cc2)CC1

Species: Homo sapiens
Test: Selectivity ratio of IC50 for adrenergic alpha1B receptor (unknown origin) to IC50 for adrenergic alpha1D receptor (unknown origin)

Ratio IC50 | SMILES
0.2 | COc1ccc(N2CCN(CCc3ccc(CN4C(=O)c5ccccc5C4=O)cc3)CC2)cc1
12.1 | N#Cc1ccc(N2CCN(CCc3ccc(CN4C(=O)c5ccccc5C4=O)cc3)CC2)cc1
1.5 | O=C1c2ccccc2C(=O)N1Cc1ccc(CCN2CCN(c3ccccc3C(F)(F)F)CC2)cc1
0.2 | CC(=O)c1ccc(N2CCN(CCc3ccc(CN4C(=O)c5ccccc5C4=O)cc3)CC2)cc1
0.08 | COc1ccccc1N1CCN(CCc2ccc(CN3C(=O)c4ccccc4C3=O)cc2)CC1
0.5 | O=C1c2ccccc2C(=O)N1Cc1ccc(CCN2CCN(c3ccccc3)CC2)cc1
1 | Cc1ccc(Cl)cc1N1CCN(CCc2ccc(CN3C(=O)c4ccccc4C3=O)cc2)CC1
1.8 | CCOc1ccccc1N1CCN(CCc2ccc(CN3C(=O)c4ccccc4C3=O)cc2)CC1
22.6 | O=C1c2ccccc2C(=O)N1Cc1ccc(CCN2CCN(c3ccc(Cl)cc3)CC2)cc1
10.8 | N#Cc1ccccc1N1CCN(CCc2ccc(CN3C(=O)c4ccccc4C3=O)cc2)CC1
0.01 | Cc1ccccc1N1CCN(CCc2ccc(CN3C(=O)c4ccccc4C3=O)cc2)CC1

The compounds below were run against T2, Alpha-1A adrenergic receptor (Homo sapiens, UniProt P35348) (assay: Antagonist activity at adrenergic alpha1A receptor (unknown origin) by firefly and renilla dual glo luciferase assay).
T2 sequence (P35348 whole entry): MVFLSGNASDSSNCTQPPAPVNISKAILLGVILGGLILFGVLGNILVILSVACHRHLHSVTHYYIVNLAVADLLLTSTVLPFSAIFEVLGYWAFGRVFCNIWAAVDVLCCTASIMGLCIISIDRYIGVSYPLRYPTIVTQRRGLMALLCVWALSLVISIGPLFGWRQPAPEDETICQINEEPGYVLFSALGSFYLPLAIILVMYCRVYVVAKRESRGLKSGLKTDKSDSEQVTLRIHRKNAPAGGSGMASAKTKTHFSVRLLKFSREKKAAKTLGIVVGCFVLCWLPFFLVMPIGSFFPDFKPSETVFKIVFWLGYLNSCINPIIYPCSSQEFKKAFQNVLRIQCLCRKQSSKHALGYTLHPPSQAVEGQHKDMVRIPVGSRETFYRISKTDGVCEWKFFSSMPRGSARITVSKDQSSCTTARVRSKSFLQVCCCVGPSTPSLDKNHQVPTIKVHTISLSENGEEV
Summary of the method: as §1

IC50 | SMILES
885 nM | COc1ccc(N2CCN(CCc3ccc(CN4C(=O)c5ccccc5C4=O)cc3)CC2)cc1
89.2 nM | N#Cc1ccc(N2CCN(CCc3ccc(CN4C(=O)c5ccccc5C4=O)cc3)CC2)cc1
384 nM | O=C1c2ccccc2C(=O)N1Cc1ccc(CCN2CCN(c3ccccc3C(F)(F)F)CC2)cc1
14.2 nM | CC(=O)c1ccc(N2CCN(CCc3ccc(CN4C(=O)c5ccccc5C4=O)cc3)CC2)cc1
30.1 nM | COc1ccccc1N1CCN(CCc2ccc(CN3C(=O)c4ccccc4C3=O)cc2)CC1
151 nM | O=C1c2ccccc2C(=O)N1Cc1ccc(CCN2CCN(c3ccccc3)CC2)cc1
34.5 nM | Cc1ccc(Cl)cc1N1CCN(CCc2ccc(CN3C(=O)c4ccccc4C3=O)cc2)CC1
32.4 nM | CCOc1ccccc1N1CCN(CCc2ccc(CN3C(=O)c4ccccc4C3=O)cc2)CC1
552 nM | O=C1c2ccccc2C(=O)N1Cc1ccc(CCN2CCN(c3ccc(Cl)cc3)CC2)cc1
36.1 nM | N#Cc1ccccc1N1CCN(CCc2ccc(CN3C(=O)c4ccccc4C3=O)cc2)CC1
555 nM | COc1ccccc1N1CCN(CC(O)COc2cccc3ccccc23)CC1 (stereo not drawn) [NAFTOPIDIL]
228 nM | Cc1ccccc1N1CCN(CCc2ccc(CN3C(=O)c4ccccc4C3=O)cc2)CC1

Each compound was assayed against T3, Alpha-1B adrenergic receptor (Homo sapiens, UniProt P35368) (assay: Antagonist activity at adrenergic alpha1B receptor (unknown origin) by firefly and renilla dual glo luciferase assay).
T3 sequence (P35368 whole entry): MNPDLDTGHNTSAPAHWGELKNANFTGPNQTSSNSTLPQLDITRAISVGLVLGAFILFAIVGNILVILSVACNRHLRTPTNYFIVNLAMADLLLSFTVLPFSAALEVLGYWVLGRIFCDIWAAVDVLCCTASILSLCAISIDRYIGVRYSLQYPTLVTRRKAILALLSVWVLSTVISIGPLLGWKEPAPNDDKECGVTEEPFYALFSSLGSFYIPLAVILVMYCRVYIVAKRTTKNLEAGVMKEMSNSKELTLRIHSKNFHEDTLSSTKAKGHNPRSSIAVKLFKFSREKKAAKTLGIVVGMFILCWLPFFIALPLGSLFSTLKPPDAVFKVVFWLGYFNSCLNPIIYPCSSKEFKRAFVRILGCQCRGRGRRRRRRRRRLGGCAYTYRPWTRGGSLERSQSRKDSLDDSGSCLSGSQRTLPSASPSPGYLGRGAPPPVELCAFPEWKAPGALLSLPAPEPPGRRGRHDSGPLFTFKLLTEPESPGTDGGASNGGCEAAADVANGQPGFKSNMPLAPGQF
Summary of the method: as §1

IC50 | SMILES
406 nM | COc1ccc(N2CCN(CCc3ccc(CN4C(=O)c5ccccc5C4=O)cc3)CC2)cc1
769 nM | N#Cc1ccc(N2CCN(CCc3ccc(CN4C(=O)c5ccccc5C4=O)cc3)CC2)cc1
250 nM | O=C1c2ccccc2C(=O)N1Cc1ccc(CCN2CCN(c3ccccc3C(F)(F)F)CC2)cc1
122 nM | CC(=O)c1ccc(N2CCN(CCc3ccc(CN4C(=O)c5ccccc5C4=O)cc3)CC2)cc1
101 nM | COc1ccccc1N1CCN(CCc2ccc(CN3C(=O)c4ccccc4C3=O)cc2)CC1
875 nM | O=C1c2ccccc2C(=O)N1Cc1ccc(CCN2CCN(c3ccccc3)CC2)cc1
31.6 nM | Cc1ccc(Cl)cc1N1CCN(CCc2ccc(CN3C(=O)c4ccccc4C3=O)cc2)CC1
433 nM | CCOc1ccccc1N1CCN(CCc2ccc(CN3C(=O)c4ccccc4C3=O)cc2)CC1
794 nM | O=C1c2ccccc2C(=O)N1Cc1ccc(CCN2CCN(c3ccc(Cl)cc3)CC2)cc1
180 nM | N#Cc1ccccc1N1CCN(CCc2ccc(CN3C(=O)c4ccccc4C3=O)cc2)CC1
634 nM | COc1ccccc1N1CCN(CC(O)COc2cccc3ccccc23)CC1 (stereo not drawn) [NAFTOPIDIL]
949 nM | Cc1ccccc1N1CCN(CCc2ccc(CN3C(=O)c4ccccc4C3=O)cc2)CC1
